Screens from PubChem BioAssay.
TAAR1 agonist: agonists of human TAAR1; Q96RJ0; CHO RD-HGA16 TAAR1, Fluo-8 calcium fluorescence; vehicle wells 0%, saturating PEA agonist 100%; activation, % at 3 µM; 360,000 tested, 0.99% active;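 active = activation above the mean activation of all test compounds in the run plus 3 SD, cut at about 38% in these data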
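Assay system: CHO-derived RD-HGA16 cells with stable Gα16 and human TAAR1; timing: 17-24 h seeding, 75 min 37 °C dye, 30 min RT; read-out: % activation from peak over basal fluorescence ratio, DMSO-to-PEA scaled; measured by: kinetic Fluo-8 calcium fluorescence; benchmarks: low control DMSO, high control PEA (EC100); doses: 3 µM single concentration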
GPR7 antagonist: blocks human GPR7 receptor signaling; P48145; GPR7-expressing cells, fluorescence antagonist assay; inhibition, % at 4.4 µM; 290,000 tested, 1.1% active; AID 1861; in the data active = inhibition above about 16%, passing the limit was not always enough;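 also: cells stimulated with the agonist NPW; 0% = agonist with vehicle and 100% = vehicle without agonist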
OX1R antag-1: blocks the human orexin 1 receptor | CHO/OX1R cells, Fluo-8 calcium fluorescence, orexin A | inhibition, % at 5 µM | 330,000 tested, 0.43% active | O43613 | AID 434989;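 active = inhibition above its plate's threshold, mean inhibition of all tested compounds on the plate plus 3 SD, cut at about 37% in these data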;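 also: 0% = orexin A challenge wells and 100% = SB-334867-A antagonist wells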
Target sequence (O43613 whole entry, looked up): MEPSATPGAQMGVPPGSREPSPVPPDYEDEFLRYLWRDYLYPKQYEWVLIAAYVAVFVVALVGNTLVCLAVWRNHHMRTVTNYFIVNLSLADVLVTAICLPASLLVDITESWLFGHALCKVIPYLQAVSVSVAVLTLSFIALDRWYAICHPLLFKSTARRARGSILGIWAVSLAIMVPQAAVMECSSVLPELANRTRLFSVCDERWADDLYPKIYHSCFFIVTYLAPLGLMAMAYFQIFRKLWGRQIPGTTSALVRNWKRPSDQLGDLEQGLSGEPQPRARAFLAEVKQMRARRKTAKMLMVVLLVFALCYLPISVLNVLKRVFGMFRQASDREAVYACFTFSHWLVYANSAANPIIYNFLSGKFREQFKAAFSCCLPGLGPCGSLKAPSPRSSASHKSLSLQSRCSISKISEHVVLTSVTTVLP
OX1R antag-2: antagonists of human orexin 1 receptor (OX1R); AID 485270; O43613; OX1R-expressing cells, FRET antagonist read-out; 330,000 tested, 1.8% active; inhibition, % at 6.6 µM; in the data active = inhibition mostly above about 38%, no sharp cut-off; inactive = mostly below about 40%;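 also: 0% = agonist challenge alone and 100% = reference antagonist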
TAAR1 antagonist: antagonists of human TAAR1 | AID 624466 | CHO RD-HGA16 TAAR1, Fluo-8 calcium fluorescence, antagonist | Q96RJ0 | inhibition, % at 3 µM | 360,000 tested, 1.5% active;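 active = inhibition above a per-plate cutoff, the mean inhibition of test compounds on that plate plus 3 SD, cut at about 49% in these data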;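 also: 0% = DMSO plus EC80 beta-PEA response and 100% = DMSO alone without agonist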
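System: RD-HGA16 CHO cells with stable hTAAR1 and Gα16 | Probe or stimulus: EC80 β-phenethylamine stimulus | Dosing: 3 µM, single point | Times: Dye loading 75 min at 37 °C, then 30 min room temperature | Measured by: Fluo-8 calcium-sensitive fluorescence | Read-out basis: % inhibition of agonist calcium response | Replicates: n of 1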
CHO parental Ca: counter-screen for OX1R antagonists: effect in parental CHO cells; 330,000 tested, 0.63% active; parental CHO-K1, ATP-induced calcium, Fluo-8 fluorescence; inhibition, % at 5.6 µM;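 active = inhibition above that plate's mean sample inhibition plus 3 SD, cut at about 26% in these data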;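 also: 0% = ATP-challenged DMSO wells and 100% = DMSO wells without ATP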
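Test system: untransfected parental CHO cell line; also added: ATP stimulus; dosing: 5.6 µM, single dose; signal: calcium-sensitive Fluo-8 fluorescence; measure: percent inhibition of ATP-evoked calcium rise, normalized to controls; benchmarks: low control ATP plus DMSO, high control DMSO only; replication: one well per compound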
Numbers without * were called inactive; . = no result given; + = active, no number. The list is not random: actives were taken first. Their share in the collection is about 4.5%.

SMILES	TAAR1 agonist	GPR7 antagonist	OX1R antag-1	OX1R antag-2	TAAR1 antagonist	CHO parental Ca
Cc1ccc(Cn2nc(C(=O)Nc3ccc(Br)cc3)cc2C)cc1	1	31	-3	33	-17	50*
COc1ccc(C(=O)N2CCOCC2)cc1S(=O)(=O)N1CCC(C)CC1	12	-10	-13	13	-6	-1
CCNc1cc(N2CCN(C)CC2)ccc1[N+](=O)[O-]	4	-2	-15	51*	-16	-12
CN1CCN(c2ccc([N+](=O)[O-])c(N/N=C3\CN4CCC3CC4)c2)CC1	5	0	5	56*	10	9
COc1ccc(-n2nnnc2C(c2cc3ccccc3o2)N2CCC(n3c(=O)[nH]c4ccccc43)CC2)cc1 (stereo not given)	9	.	.	.	51*	.
O=P(Oc1ccc(-c2ccccc2)cc1)(N1CC1)N1CC1	1	.	.	.	-10	.
CCOP(=S)(OCC)N1CC1	0	.	.	.	11	.
O=C(O)CC1OCC=C2CN3CCC45C6=CC(=O)C(=O)C([N+](=O)[O-])=C6NC4C1C2CC35 (stereo not given)	.	-8	-17	38*	.	6
Cc1ccccc1-[n+]1c(-c2ccccc2)cc(-c2ccccc2)cc1-c1ccccc1	9	.	15	45	38	54*
CN1CCN(Cc2ccccc2Sc2ccccc2)CC1	6	-2	-21	23	1	-15
CC1CCN(S(=O)(=O)c2ccc(NN=C(C#N)C#N)cc2)CC1	.	-5	25	101*	.	17
CCC(C)(C)n1nnnc1C(c1cccs1)N1CC=C(c2ccc(F)cc2)CC1 (stereo not given)	10	-5	-2	20	25	46*
Clc1ccc(-c2nc3ccc(Cl)cn3c2CN2CCCCC2)cc1	3	-27	.	.	-39	.
Cc1ccc(OC(=O)N(C)C[C@H]2OCc3cnnn3CCCC(=O)N([C@@H](C)CO)C[C@@H]2C)cc1	4	.	.	.	-2	.
N#Cc1ccc2nc(-c3ccc(CN4CCC(n5c(=O)[nH]c6ccccc65)CC4)cc3)c(-c3ccccc3)nc2c1	2	.	.	.	61*	.
COc1ccc(/C=N\N=C(N)N)cc1	21	-19	-3	34	5	-7
NC(N)=N/N=C/c1ccc(N(c2ccccc2)c2ccccc2)cc1	77*	-12	29	13	12	25
CC(C)OP(=O)(Oc1ccc(C(O)C(Cl)(Cl)Cl)cc1)OC(C)C (stereo not given)	5	6	0	59*	-11	-13
CCOc1ccc(NC(=O)c2c(O)[nH]c(=O)[nH]c2=O)cc1	0	.	-8	25	-3	-1
Oc1ccccc1-[n+]1c(-c2ccccc2)cc(-c2ccccc2)cc1-c1ccccc1	8	.	-23	9	51*	-8
O=C(O)c1cccc2nc3ccccc3nc12	0	1	-3	48*	-4	-9
CN1CC[C@@]2(C)c3cc(O)ccc3N(C)C2O1 (stereo not given in full)	.	.	3	60*	.	-2
CC(=O)C1(c2ccccc2)CCNCC1	3	14*	-11	10	-16	-11
CCCNC(=O)N1[C@H]2CC[C@@H]1C(C(=O)OC)=C(c1ccc(C(C)=O)cc1)C2	1	.	7	0	-1	7
CC1=CC2OC3CC4OC(=O)C=CC=CC(=O)OCCC(C)C(O)C(=O)OCC2(CC1)C4(C)C31CO1 (stereo not given)	28	.	.	.	89*	.
SMILES	TAAR1 agonist	GPR7 antagonist	OX1R antag-1	OX1R antag-2	TAAR1 antagonist	CHO parental Ca
CCN(CC)S(=O)(=O)c1cc(NC(=O)C(C)N2CC=C(c3ccccc3)CC2)ccc1C (stereo not given)	0	-2	-31	11	4	43*
O=C(NC(=O)c1c(F)cccc1F)Nc1cc(Cl)c(F)c(Cl)c1F	3	+	-11	9	-2	-7
O=C1CN=C(c2ccccc2)c2cc(Cl)ccc2N1	2	.	0	6	2	-3
CCOC(=O)c1c(C=O)c2ccccc2n1Cc1ccccc1	7	-23	-36	0	5	-9
CCCNC(=O)N1[C@H]2CC[C@@H]1C(C(=O)OC)=C(c1ccc(OC(F)(F)F)cc1)C2	5	.	-15	1	22	-4
CC(C)(C)n1nnnc1C(c1ccccc1)N1CCC2(CC1)C(=O)NCN2c1ccccc1 (stereo not given)	0	.	.	.	3	.
CCOC(=O)c1ccc(NC(=O)c2c(O)[nH]c(=O)[nH]c2=O)cc1	14	48*	-11	-7	8	-8
CN(C)P(=O)(N(C)C)N1CC1	1	.	.	.	-26	.
O=C1NC(=S)N(c2ccc(Cl)cc2)C(=O)/C1=C/N1CCN(C(=O)c2ccco2)CC1	38*	2	8	14	5	14
CS(=O)(=O)c1ccc(C(=O)N2CCC(C(=O)O)(c3ccccc3)CC2)cc1	-2	-8	-15	13	-11	7
CCOc1ccc(-n2c(O)c(N=Nc3ccc([N+](=O)[O-])cc3)c(=O)[nH]c2=O)cc1	3	-3	-34	76*	-19	-12
CC12CCC3C(CCC4CC(=O)C(C(O)C(F)(F)F)CC43C)C1CCC2O (stereo not given)	6	.	.	.	5	.
C=C(C)C(Cc1c(OC)ccc(C(=O)/C=C/c2ccc(O)cc2)c1O)OO (stereo not given)	7	.	8	8	54*	-2
CC12CC(=O)C3C(CCC4CC=CCC43C)C1CCC2=O (stereo not given)	-2	.	.	.	-8	.
Cn1c(O)c(/C=C2/C=CC=N2)c(=O)[nH]c1=O	-1	-11	4	50*	10	-14
CS(=O)(=O)c1ccc(C2=C(CNC(=O)c3nccs3)[C@H]3CC[C@@H](C2)N3Cc2ccccc2)cc1	2	.	.	.	-20	.
COc1cccc(-c2ccc3c(c2)C2c4cnnn4-c4ccccc4C(=O)N2CC3)c1 (stereo not given)	0	.	.	.	2	.
CCCCCn1c(=O)c(C(=O)Nc2ccccc2S(N)(=O)=O)c(O)c2ccccc21	4	-3	-25	35	-7	-25
Oc1c(Br)c(Br)c(Br)c(Br)c1Br	.	.	7	37*	.	-7
